How the values were obtained:
[1] = Volume of distribution in Wistar Han rat at 1 mg/kg, iv; format: ADME, organism-based; design: dose 1 mg/kg, route intravenous; details: in vivo, read-out: Vbeta
Method in brief: (§1)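 Single i.v. dose of 1.0 mg/kg lactam; parent compound in plasma quantified by LC-MS/MS with detection down to 0.1 ng/mL. Reported values are averages after i.v. dosing.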

[2] = biological target: T1, Prostaglandin E2 receptor EP1 subtype (Homo sapiens, UniProt P34995); assay: Binding affinity to human EP1 receptor
T1 sequence (P34995 whole entry): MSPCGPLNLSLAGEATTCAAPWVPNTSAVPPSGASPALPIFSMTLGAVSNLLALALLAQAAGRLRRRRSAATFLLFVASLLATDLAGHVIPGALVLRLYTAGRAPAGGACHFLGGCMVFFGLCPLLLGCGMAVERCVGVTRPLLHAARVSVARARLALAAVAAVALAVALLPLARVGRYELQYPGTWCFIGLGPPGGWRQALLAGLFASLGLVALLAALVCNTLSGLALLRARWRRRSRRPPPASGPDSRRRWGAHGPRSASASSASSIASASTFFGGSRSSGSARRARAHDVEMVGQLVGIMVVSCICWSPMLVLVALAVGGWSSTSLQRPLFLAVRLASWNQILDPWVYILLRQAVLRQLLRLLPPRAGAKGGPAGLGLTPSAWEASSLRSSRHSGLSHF

[3] = biological target: T2, Prostaglandin E2 receptor EP3 subtype (Homo sapiens, UniProt P43115); assay: Binding affinity to human EP3 receptor
T2 sequence (P43115 whole entry): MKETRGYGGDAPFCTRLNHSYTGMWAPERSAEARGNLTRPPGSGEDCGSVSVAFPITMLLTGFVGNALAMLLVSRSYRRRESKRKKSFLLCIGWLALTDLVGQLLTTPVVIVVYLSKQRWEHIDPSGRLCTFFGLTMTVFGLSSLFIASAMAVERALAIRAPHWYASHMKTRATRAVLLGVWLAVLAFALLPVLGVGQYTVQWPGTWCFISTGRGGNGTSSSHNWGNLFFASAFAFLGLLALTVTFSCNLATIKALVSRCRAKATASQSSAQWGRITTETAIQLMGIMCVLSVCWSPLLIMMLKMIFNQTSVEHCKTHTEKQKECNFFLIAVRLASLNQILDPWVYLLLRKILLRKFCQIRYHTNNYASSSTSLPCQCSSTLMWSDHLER

[4] = biological target: T3, Prostaglandin E2 receptor EP4 subtype (Homo sapiens, UniProt P35408); assay: Functional activity at human EP4 receptor
[5] = biological target: T3, Prostaglandin E2 receptor EP4 subtype; assay: Binding affinity to human EP4 receptor
[6] = Clearance in Wistar Han rat at 1 mg/kg, iv; format: ADME, organism-based; design: dose 1 mg/kg, route intravenous; details: in vivo; method in brief: as §1
[7] = Half life in Wistar Han rat at 1 mg/kg, iv; format: ADME, organism-based; design: dose 1 mg/kg, route intravenous; details: in vivo; method in brief: as §1
[8] = biological target: Prostaglandin E2 receptor EP2 subtype (Homo sapiens, UniProt P43116); assay: Binding affinity to human EP2 receptor
Prostaglandin E2 receptor EP2 subtype, sequence (P43116 whole entry): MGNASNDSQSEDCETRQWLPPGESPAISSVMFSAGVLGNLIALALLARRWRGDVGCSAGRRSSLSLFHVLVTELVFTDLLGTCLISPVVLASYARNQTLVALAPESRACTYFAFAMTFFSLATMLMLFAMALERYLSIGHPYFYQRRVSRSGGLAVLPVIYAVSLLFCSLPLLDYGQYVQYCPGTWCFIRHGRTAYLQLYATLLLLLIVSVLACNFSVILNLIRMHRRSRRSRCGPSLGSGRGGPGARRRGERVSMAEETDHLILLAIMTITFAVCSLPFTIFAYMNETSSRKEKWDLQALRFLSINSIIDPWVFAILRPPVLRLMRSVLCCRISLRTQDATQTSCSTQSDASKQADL

T3 sequence (P35408 whole entry): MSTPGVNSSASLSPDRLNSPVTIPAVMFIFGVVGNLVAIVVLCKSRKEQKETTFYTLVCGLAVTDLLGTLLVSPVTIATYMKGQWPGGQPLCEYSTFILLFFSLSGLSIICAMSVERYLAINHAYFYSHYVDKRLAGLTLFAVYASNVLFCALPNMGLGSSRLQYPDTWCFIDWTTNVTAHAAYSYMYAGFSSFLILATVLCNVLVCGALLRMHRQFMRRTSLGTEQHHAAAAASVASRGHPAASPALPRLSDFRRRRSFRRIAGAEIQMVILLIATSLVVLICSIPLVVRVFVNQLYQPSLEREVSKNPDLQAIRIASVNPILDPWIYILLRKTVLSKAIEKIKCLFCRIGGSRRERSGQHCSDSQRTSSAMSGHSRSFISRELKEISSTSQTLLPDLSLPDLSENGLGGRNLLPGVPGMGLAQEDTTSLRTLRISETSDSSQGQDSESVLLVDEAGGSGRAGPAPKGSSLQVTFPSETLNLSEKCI

| Compound | Vd [1] | Ki [2] | Ki [3] | EC50 [4] | Ki [5] | clearance [6] | half-life [7] | Ki [8] |
| --- | --- | --- | --- | --- | --- | --- | --- | --- |
| CCCCC[C@H](O)/C=C/[C@H]1CCC(=O)N1CCCCOCC(=O)O | 1.5 L/kg |  |  |  |  |  |  |  |
| Cc1cc(Cl)ccc1-c1cccc([C@H](O)CC[C@H]2CCC(=O)N2CCc2ccc(C(=O)O)cc2)c1 |  | 18000 nM | 54000 nM | 0.04 nM (agonist) |  |  |  |  |
| CCCCC[C@H](O)/C=C/[C@H]1CCC(=O)N1CCc1ccc(C(=O)O)cc1 |  | > 100000 nM | 11000 nM | 11 nM (agonist) | 2.9 nM (antagonist) | 41.7 mL/min/kg | 46.8 min |  |
| O=C(O)c1ccc(CCN2C(=O)CC[C@@H]2/C=C/[C@@H](O)CCC2CCC2)cc1 |  |  | 79000 nM | 0.2 nM (agonist) | 1 nM (antagonist) |  |  | 75 nM (antagonist) |
| COCc1cccc(C[C@H](O)/C=C/[C@H]2CCC(=O)N2CCc2ccc(C(=O)O)cc2)c1 |  |  | > 100000 nM | 5.9 nM (agonist) | 0.7 nM (antagonist) |  |  | 2500 nM (antagonist) |
| CCCCC[C@H](O)/C=C/[C@H]1CCC(=O)N1CCSCCCC(=O)O |  |  | 1900 nM (antagonist) | 17 nM (agonist) | 3.8 nM (antagonist) | 10.5 mL/min/kg | 45.6 min | 4700 nM (antagonist) |
| O=C(O)c1ccc(CCN2C(=O)CC[C@@H]2CC[C@@H](O)CCC2CCC2)cc1 |  |  | 77000 nM | 150 nM (agonist) | 18 nM (antagonist) |  |  | 220 nM (antagonist) |
| CCCCC[C@H](O)/C=C/[C@H]1CCC(=O)N1CCc1ccc(C(=O)O)s1 |  |  | > 100000 nM | 12 nM (agonist) | 6.9 nM (antagonist) |  |  | 3700 nM (antagonist) |
| CCCCC[C@H](O)CC[C@H]1CCC(=O)N1CCc1ccc(C(=O)O)cc1 | 15.3 L/kg |  | 90300 nM | 130 nM (agonist) | 17 nM (antagonist) | 50 mL/min/kg | 210 min | 35 nM (antagonist) |
| CCCCC[C@H](O)/C=C/[C@H]1CCC(=O)N1CCCCCCC(=O)O | 6.9 L/kg |  |  |  |  | 91.7 mL/min/kg | 52.2 min |  |

From ChEMBL document CHEMBL1149243, “Lactams as EP4 prostanoid receptor agonists. 3. Discovery of N-ethylbenzoic acid 2-pyrrolidinones as subtype selective agents” (J Med Chem, 2004)
